Data reported in PubChem BioAssay.
Results filed as inconclusive are left out.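 How the source made its calls, unless noted: active means cell viability at or below a set limit in both duplicate runs, the limit being the all-compound median minus 4 SD (cut at about 23% in these data, passing the limit was not always enough); inconclusive means no clear call, values can overlap the other calls; inactive means the rest.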

Legend:
[1] = OD615 S. cerevisiae growth inhibition, permissive medium, pilot counter-assay, permissive growth control for S. cerevisiae lifespan shortening project (AID 705;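 active means growth inhibition above 25% in both replicates, a cutoff set 3 SD above the mean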); details: OD615, 24 h, at 10 µM, hits give high values
Procedure, shortened: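 System: S. cerevisiae with engineered DeaD lifespan system / Measured by: absorbance (optical density) at 615 nm / Read-out: reduction in yeast growth (OD615) / Times: 4 h cell pre-growth, 24 h exposure at 30 °C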

[2] = Restrictive medium S. cerevisiae growth inhibition, OD615, pilot screen of yeast lifespan reduction project, restrictive growth control (AID 706;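 active means growth inhibition above a set limit, 3 SD over mean compound inhibition, in both replicates, cut at about 43% in these data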;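 further: modified DeaD lifespan yeast strain shifted to restrictive glucose medium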); details: OD615, 48 h, at 10 µM, hits give high values
Procedure, shortened: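 System: Engineered S. cerevisiae DeaD strain | Buffer or medium: Glucose-based CSMM-D restrictive medium | Schedule: 4 h pre-incubation, 48 h exposure at 30 °C | Technique: Optical density at 615 nm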

[3] = viability gain of MRP-1-high H69AR cells under doxorubicin, pilot screen, MRP-1 activator project, CellTiter-Glo, duplicate (AID 807;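 active means viability increase at or above a cutoff of the median across tested compounds plus 3 SD, cut at about 8.5% in these data, passing the limit was not always enough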;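 further: compound pretreatment 18-22 h then 72 h combined with doxorubicin; 0% = doxorubicin alone and 100% = vehicle without doxorubicin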); details: H69AR viability with doxorubicin, CellTiter-Glo luminescence; at 10 µM; hits give high values
[4] = growth suppression of beta-catenin knockout HCT116, pilot screen, human colon tumor cells (AID 823); details: CellTiter-Glo, 60 h, at 10 µM, hits give low values;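 further: 0% = wells killed by 20 µM Hyamine and 100% = untreated DMSO cell wells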
[5] = growth suppression of PTEN-deleted HCT116, pilot screen, cell-based, HCT116 clonal line, CellTiter-Glo (AID 824;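 active means viability at or below 27.92% in each of two runs, the all-compound median minus 4 SD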;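 further: 0% = 20 µM Hyamine control and 100% = vehicle cell control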); details: 60 h, at 10 µM, hits give low values
[6] = inhibitors of the yeast RAM network, pilot screen, dse1pr::URA3 reporter, 5-FOA selection (AID 869;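 active means inhibition over a set limit, the all-compound mean plus 3 SD, in both replicate runs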;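 further: 0% = DMSO wells with no growth and 100% = 10 µM 1-NA-PP1 with full growth; RAM network block rescues cells from 5-FOA so hits raise OD615 growth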); details: S. cerevisiae dse1pr::URA3 5-FOA growth, OD615, 2 d; at 10 µM; hits give high values; strain carries analog-sensitive mutant Cbk1 kinase
[7] = RAM signaling pathway blockade in yeast – S. cerevisiae, Pdr1DBD-CYC8 efflux-inhibited sensitized strain, primary screen (AID 1298;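 active means RAM network inhibition above 8.4% in each of two replicates, 3 SD over the compound average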;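 further: 0% = DMSO untreated cells without growth and 100% = 10 µM 1-NA-PP1 full growth; higher means more yeast growth rescued from 5-FOA killing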); details: S. cerevisiae cbk1-as DSE1-URA3 strain, 5-FOA growth OD615, 2 d; at 50 µM; hits give high values

Cc1sc2ncnc(NCCCO)c2c1C
inactive: growth inhibition [1] -16.1% | growth inhibition [2] -8.24% | viability increase [3] -1.72% | viability [4] 103% | viability [5] 90.5% | inhibition [6] 0.945% | RAM network inhibition [7] 5.49%

O=C(NCCN1CCCCC1)c1ccc2c(c1)OCCO2
inactive: growth inhibition [1] -9.66% | growth inhibition [2] -10.3% | viability increase [3] -1.4% | viability [4] 102% | viability [5] 99% | inhibition [6] 1.86% | RAM network inhibition [7] 2.64%

COC(=O)c1ccccc1NC(=O)CSc1nccn1C
inactive: growth inhibition [1] -3.94% | growth inhibition [2] 2.94% | viability increase [3] -0.69% | viability [4] 93.1% | viability [5] 92.2% | inhibition [6] 1.27% | RAM network inhibition [7] 2.31%

CCOC(=O)N1CCC(NC(=O)Cn2cc3c(n2)CCCCC3)CC1
inactive: growth inhibition [1] -5.77% | growth inhibition [2] 5.48% | viability increase [3] 1.03% | viability [4] 108% | viability [5] 98.6% | inhibition [6] -0.43% | RAM network inhibition [7] 0.41%

Cc1ccc(-c2nnc3n2N=C(c2ccc(Br)cc2)CS3)cc1
inactive: growth inhibition [1] 1.27% | growth inhibition [2] 15.8% | viability increase [3] -2.58% | viability [4] 102% | viability [5] 90.5% | inhibition [6] 2.41% | RAM network inhibition [7] 4.62%

O=C(NCCc1ccccc1)c1ccc2c(c1)N(Cc1ccccc1)C(=O)CS2=O (stereo not drawn)
inactive: growth inhibition [1] 0.9% | growth inhibition [2] -2.98% | viability increase [3] 0.8% | viability [4] 96.3% | viability [5] 88.7% | inhibition [6] 0.2% | RAM network inhibition [7] 3.6%

Cc1cc(C)n(-c2nc(C)nc(NCc3ccccc3)n2)n1
inactive: growth inhibition [1] -17.5% | growth inhibition [2] -11.6% | viability increase [3] -2.88% | viability [4] 88.4% | viability [5] 82.7% | inhibition [6] 0.215% | RAM network inhibition [7] 0.98%

CCCN1Cc2cccc(C(=O)N3CCN(c4cc(Cl)ccc4C)CC3)c2C1=O
inactive: growth inhibition [1] 1.4% | growth inhibition [2] -10.8% | viability increase [3] -0.17% | viability [4] 70.5% | viability [5] 66.7% | inhibition [6] 0.375% | RAM network inhibition [7] 1.65%

COc1ccccc1NC(=O)Nc1ccnn1C1CCCCC1
inactive: growth inhibition [1] -7.38% | growth inhibition [2] -10.3% | viability increase [3] -0.89% | viability [4] 92.2% | viability [5] 94.1% | inhibition [6] 2.41% | RAM network inhibition [7] 0.5%

CCN(CC)S(=O)(=O)c1ccc(-c2nnc3sc4cccc(C)c4n23)cc1
inactive: growth inhibition [1] -22.7% | growth inhibition [2] -11.5% | viability increase [3] -2.97% | viability [4] 73.4% | viability [5] 72.9% | inhibition [6] 2% | RAM network inhibition [7] 3.69%

CC(=O)Nc1nc2ccccc2n1CCN(C)C
inactive: growth inhibition [1] -5.31% | growth inhibition [2] -3.15% | viability increase [3] -0.15% | viability [4] 99.3% | viability [5] 103% | inhibition [6] 2.95% | RAM network inhibition [7] 7.04%

COC(=O)C1C2C=CC3(CN(c4ccc(Cl)c(F)c4)C(=O)C13)O2 (stereo not drawn)
inactive: growth inhibition [1] -5.96% | growth inhibition [2] 0.405% | viability increase [3] -1.28% | viability [4] 94.6% | viability [5] 91.8% | inhibition [6] 1.67% | RAM network inhibition [7] 2.93%

CCc1nn(CC(=O)NCCCN2CCCC2=O)c(=O)c2cc3sccc3n12
inactive: growth inhibition [1] -8.81% | growth inhibition [2] -16.4% | viability increase [3] -2.31% | viability [4] 112% | viability [5] 108% | inhibition [6] 1.91% | RAM network inhibition [7] 0.36%

CCS(=O)(=O)Nc1cc(-c2nc3cccnc3s2)ccc1C
inactive: growth inhibition [1] -6.48% | growth inhibition [2] 12.5% | viability increase [3] -3.94% | viability [4] 100% | viability [5] 82.8% | inhibition [6] 1.89% | RAM network inhibition [7] 5.32%

O=C(CCn1c(=O)oc2ccccc21)N1CCN(c2ccc(F)cc2)CC1
inactive: growth inhibition [1] 2.05% | growth inhibition [2] -4.67% | viability increase [3] -0.8% | viability [4] 107% | viability [5] 102% | inhibition [6] 1.09% | RAM network inhibition [7] 3.71%

O=C(O)CCCC(=O)Nc1ccccc1Br
inactive: growth inhibition [1] 9.25% | growth inhibition [2] 10.5% | viability increase [3] -1.61% | viability [4] 104% | viability [5] 94.8% | inhibition [6] 1.11% | RAM network inhibition [7] 2.11%

CCOC(=O)CC1=C(C#N)C(c2cccnc2)C(C(=O)OCC)=C(N)O1 (stereo not drawn)
inactive: growth inhibition [1] -0.965% | growth inhibition [2] -12.4% | viability increase [3] -3.12% | viability [4] 104% | viability [5] 99.6% | inhibition [6] 1.98% | RAM network inhibition [7] 8.18%

O=C(c1ccccc1F)N1CCN(S(=O)(=O)c2ccc3c(c2)OCCO3)CC1
inactive: growth inhibition [1] -6.31% | growth inhibition [2] 3.28% | viability increase [3] -5.24% | viability [4] 90.5% | viability [5] 91.3% | inhibition [6] 3.16% | RAM network inhibition [7] 2.93%

Cn1cc(SCC(=O)N2CCN(c3ccccc3)CC2)c2ccccc21
inactive: growth inhibition [1] -0.395% | growth inhibition [2] 11.5% | viability increase [3] -4.68% | viability [4] 91.3% | viability [5] 88.4% | inhibition [6] 1.52% | RAM network inhibition [7] 7.36%

CCOc1ccc(C2c3c(oc4cc(C)c(C)cc4c3=O)C(=O)N2CCCN(C)C)cc1OC (stereo not drawn)
inactive: growth inhibition [1] -3.33% | growth inhibition [2] -1.7% | viability increase [3] -1.6% | viability [4] 108% | viability [5] 98% | inhibition [6] -0.13% | RAM network inhibition [7] -0.66%

COc1ccccc1NC(=O)CSc1nnc(C)o1
inactive: growth inhibition [1] -7.09% | growth inhibition [2] -9.04% | viability increase [3] -1.19% | viability [4] 101% | viability [5] 102% | inhibition [6] 2.02% | RAM network inhibition [7] 2.69%

Cc1c(NC(=O)OCCSc2nc(N(C)C)nc(N(C)C)n2)sc(=S)n1C
inactive: growth inhibition [1] 2.93% | growth inhibition [2] 3.13% | viability increase [3] -0.48% | viability [4] 83% | viability [5] 76% | inhibition [6] 2.92% | RAM network inhibition [7] 1.79%

Cc1ccc(F)cc1NC(=O)c1c(-c2ccccc2)noc1C
inactive: growth inhibition [1] -10.2% | growth inhibition [2] -26.1% | viability increase [3] -2.01% | viability [4] 78.8% | viability [5] 72.9% | inhibition [6] 0.015% | RAM network inhibition [7] 2.22%

NC(=O)c1ccsc1NC(=O)c1ccco1
inactive: growth inhibition [1] 7.15% | growth inhibition [2] 20.1% | viability increase [3] -1.54% | viability [4] 102% | viability [5] 99% | inhibition [6] 1.1% | RAM network inhibition [7] 1.1%
